Experimental data pooled from the literature.
Lines come from different studies, so protocols differ.
RORC: Nuclear receptor ROR-gamma (RORC, Homo sapiens, UniProt P51449)
Chymotrypsinogen A: Chymotrypsinogen A (Bos taurus, UniProt P00766)
Toll-like receptor 1/2: Toll-like receptor 1/2 (Homo sapiens, UniProt O60603+Q15399)

O=S(=O)(c1cccc(C(F)(F)F)c1)N1CCc2ccc(OCc3c(Cl)ccnc3Cl)cc21 — IC50 (RORC; ligand displacement, radioligand): 78 nM
CCOCc1nc(O)c(-c2nnc(Cc3ccc(Cl)cn3)o2)c(O)c1-c1c(OC)cccc1OC — EC50 (Apelin receptor (Aplnr, Mus musculus, UniProt Q9WV08); cAMP, agonist): 0.03 nM
Cc1cnc(-c2ccc(-c3ccc(NC(=O)Nc4c(F)cc(F)cc4F)cc3F)c3c2C(=O)NC3)[nH]1 — Kd (Tyrosine-protein kinase Fer (FER, Homo sapiens, UniProt P16591); binding, competition with immobilised ligand): 14 nM
CCCC[C@H](NC(=O)[C@H](CCC(N)=O)NC(=O)[C@H](CO)NC(=O)[C@H](Cc1ccccc1)NC(=O)CCCCCNC(=O)c1ccc(I)cc1)C(=O)N[C@@H](CCCBr)B(O)O — Ki (Chymotrypsinogen A; enzyme activity, inhibitor, fluorescence): 653 nM
CCNc1ccc([N+](=O)[O-])cc1-n1cnc(-c2ccc([N+](=O)[O-])cc2)c1 — EC50 (Toll-like receptor 1/2; reporter gene, agonist): > 100000 nM
NC(=O)C1=CN([C@@H]2O[C@H](COP(=O)(O)OP(=O)(O)OC[C@H]3O[C@@H](n4cnc5c(N)ncnc54)[C@H](O)[C@@H]3O)[C@@H](O)[C@H]2O)C=CC1 — Ki (ADH1 (Saccharomyces cerevisiae, UniProt P00330, H16R); enzyme activity, inhibitor): 12000 nM
CCCC[C@H](NC(=O)[C@H](CCC(N)=O)NC(=O)[C@H](CO)NC(=O)CCCCCN)C(=O)N[C@@H](CCCBr)B(O)O — Ki (Chymotrypsinogen A; enzyme activity, inhibitor, fluorescence): 251 nM
Cc1cc2nc3c(=O)[nH]c(=O)nc-3n(C[C@H](O)[C@H](O)[C@H](O)COP(=O)(O)OP(=O)(O)OC[C@H]3O[C@@H](n4cnc5c(N)ncnc54)[C@H](O)[C@@H]3O)c2cc1C — Kd (Pumilio homolog 2 (Homo sapiens, UniProt Q8TB72); binding; lysate): 15 nM
OC[C@@H]1[C@@H](O)[C@H](O)[C@@H](O)[C@@H]2O[C@H]12 — IC50 (Beta-glucosidase (GBA2, Homo sapiens, UniProt Q9HCG7); enzyme activity, inhibitor; pH 6, lysate): 1160 nM
CC[C@H](C)[C@H](NC(=O)[C@H](Cc1ccccc1)NC(=O)[C@H](CCC(=O)O)NC(=O)[C@H](CCCCN)NC(=O)[C@H](C)NC(=O)[C@H](C)NC(=O)[C@H](CCC(N)=O)NC(=O)CNC(=O)[C@H](CCC(=O)O)NC(=O)[C@H](CC(C)C)NC(=O)[C@H](Cc1ccc(O)cc1)NC(=O)[C@H](CO)NC(=O)[C@H](CO)NC(=O)[C@@H](NC(=O)[C@H](CC(=O)O)NC(=O)[C@H](CO)NC(=O)[C@@H](NC(=O)[C@H](Cc1ccccc1)NC(=O)[C@@H](NC(=O)CNC(=O)[C@H](CCC(=O)O)NC(=O)[C@H](C)NC(=O)[C@@H](N)Cc1c[nH]cn1)[C@@H](C)O)[C@@H](C)O)C(C)C)C(=O)N[C@@H](C)C(=O)N[C@@H](Cc1c[nH]c2ccccc12)C(=O)N[C@@H](CC(C)C)C(=O)N[C@H](C(=O)N[C@@H](CCCCN)C(=O)NCC(=O)N[C@@H](CCCN=C(N)N)C(=O)NCC(=O)O)C(C)C — EC50 (Gastric inhibitory polypeptide receptor (Mus musculus, UniProt Q0P543); reporter gene, agonist, luciferase): > 1000 nM
CNc1ccc([N+](=O)[O-])cc1-n1cnc(-c2ccc(C#N)cc2)c1 — EC50 (Toll-like receptor 1/2; reporter gene, agonist): 210 nM
Cc1cccc(C)c1COc1ccc2c(c1)N(S(=O)(=O)c1cccc(C(F)(F)F)c1)CC2 — IC50 (RORC; ligand displacement, radioligand): 230 nM
CNc1ccc(C(=O)OC)cc1-n1cnc(-c2ccc(C(F)(F)F)cc2)c1 — EC50 (Toll-like receptor 1/2; reporter gene, agonist): > 100000 nM
CNc1nc(I)nc2c1ncn2[C@H]1C[C@H](OP(=O)(O)O)[C@]2(COP(=O)(O)O)C[C@H]12 — Kb (P2Y purinoceptor 1 (Rattus norvegicus, UniProt P49651); calcium signal, antagonist): 5.4 nM
CNc1ccc([N+](=O)[O-])cc1-n1cnc(-c2ccc(F)cc2)c1 — EC50 (Toll-like receptor 1/2; reporter gene, agonist): 2780 nM
O=S(=O)(c1cccc(C(F)(F)F)c1)N1CCc2ccc(OCc3c(F)cncc3Cl)cc21 — IC50 (RORC; ligand displacement, radioligand): 230 nM
CNc1ccc([N+](=O)[O-])cc1-n1cnc(-c2ccc3ccccc3c2)c1 — EC50 (Toll-like receptor 1/2; reporter gene, agonist): 420 nM
O=C(CCn1cc(CCN2CCN(c3cc4c(cc3F)c(=O)c(C(=O)O)cn4C3CC3)CC2)nn1)Nc1ccc(S[C@@H]2O[C@H](CO)[C@H](O)[C@H](O)[C@H]2O)cc1 — Ki (PA-I galactophilic lectin (lecA, Pseudomonas aeruginosa, UniProt Q05097); ligand displacement, FP): 3190 nM
O=S(=O)(c1cccc(Cl)c1)N1CCc2ccc(OCc3c(F)cccc3Cl)cc21 — IC50 (RORC; ligand displacement, radioligand): 370 nM
CNc1ccc([N+](=O)[O-])cc1-n1cnc(-c2cc(F)c(F)cc2F)c1 — EC50 (Toll-like receptor 1/2; reporter gene, agonist): > 100000 nM
